Data set [1] in a line: Cytotoxicity against human MT4 cells after 96 hrs by MTT assay. The format is cell-based. As to conditions: MT4 cells. The method in brief:
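Exponentially growing MT-4 cells at 1 × 10^5 cells/mL in RPMI-1640 with 10% FCS, exposed to serial compound dilutions at 37 °C, 5% CO2. Viability by MTT after 96 h; CC50 is the concentration reducing viability of mock-infected cells by 50%.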

Data set [2] is described as follows: Cytotoxicity against MDBK cells after 48 to 96 hrs by MTT assay. In kind it is cell-based, Bos taurus. Conditions: cattle, MDBK cells. The procedure, abridged:
(§1)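 Cell seeding: MDBK at 6 × 10^5 cells/mL in MEM-E with 10% horse serum and 1 mM Na pyruvate; BHK at 1 × 10^6 cells/mL in MEM-E with 10% FBS. Serial compound dilutions, 37 °C, 5% CO2. Viability of mock-infected cells by MTT after 48–96 h; CC50 is the concentration reducing viability by 50%.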

The nature of data set [3]: Cytotoxicity against BHK cells after 48 to 96 hrs by MTT assay. The format is cell-based, Mesocricetus auratus. As to conditions: hamster. The procedure, abridged: as §1
Data set [4] in a line: Cytotoxicity against african green monkey Vero cells. The format is cell-based. As to conditions: chlorocebus sabaeus. The procedure, abridged: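 Vero 76 monolayers exposed to serial compound dilutions, run in parallel on the same 24-well plates as the plaque-reduction assays. CC50 is the concentration reducing viability of mock-infected cells by 50%.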
The test system of data set [5] is Human immunodeficiency virus 1. The experiment in a line: Antiviral activity against HIV1 3B infected in human MT4 cells assessed as protection from virus-induced cytopathogenicity after 4 days by MTT method. In kind it is functional, organism-based. The method in brief:
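MT-4 cells, 1 × 10^4/well in RPMI with or without serial compound dilutions, infected with HIV-1 IIIB, 100 CCID50 (m.o.i. 0.01). Protection from virus-induced cytopathogenicity read by MTT.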

Data set [6] concerns Vesicular stomatitis virus. The experiment in a line: Antiviral activity against VSV Indiana lab infected in african green monkey Vero cells after 2 days by plaque reduction assay. In kind it is functional, organism-based.
The subject of data set [7] is Bovine viral diarrhea virus 1. The experiment in a line: Antiviral activity against Bovine viral diarrhea virus NADL infected in MDBK cells assessed as protection from virus-induced cytopathogenicity after 3 to 4 days by MTT method. The format is functional, organism-based, Bovine viral diarrhea virus 1-NADL. Conditions: Bovine viral diarrhea virus isolates and strains, MDBK. The method in brief: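 Cytopathogenicity protection assay. MDBK cells at 3 × 10^4/well, grown overnight to confluence. Infected with BVDV NADL at m.o.i. 0.01 in MEM-E with 0.5% inactivated FBS, 1 mM Na pyruvate and 1% kanamycin. Serial compound dilutions added after 1 h. After 3–4 days at 37 °C, viability read by MTT; EC50 is the concentration giving 50% protection.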

Another data set concerns Yellow fever virus. Briefly: Antiviral activity against Yellow fever virus 17D infected in BHK cells assessed as protection from virus-induced cytopathogenicity after 3 to 4 days by MTT method. The format is functional, organism-based.
The next data set deals with Coxsackievirus B2. Briefly: Antiviral activity against Human coxsackievirus B2 Ohio-1 infected in african green monkey Vero cells after 3 days by plaque reduction assay. The format is functional, organism-based, Coxsackievirus B2 (strain Ohio-1). As to conditions: Enterovirus B, Vero, 72 h. The method in brief: (§2)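 Plaque reduction assay. Vero 76 cells at 2 × 10^5/well, grown overnight to confluence in D-MEM with 10% FBS. Infected 2 h with 50–100 PFU/well, unadsorbed virus removed. Overlay of D-MEM with 1% inactivated FBS and 0.75% methylcellulose, with or without serial compound dilutions. Incubated at 37 °C for 3 days (HSV-1 KOS, CVB-2 Ohio-1) or 5 days (RSV A2). Fixed and stained with crystal violet in 50% ethanol; plaques counted; EC50 by linear regression.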

In the next data set the test system is Poliovirus 1. The experiment in a line: Antiviral activity against Polio virus type1 Sabin strain Chat infected in african green monkey Vero cells after 2 days by plaque reduction assay. The format is functional, organism-based, Human poliovirus 1 strain Sabin. As to conditions: Enterovirus C, 48 h.
For another data set, the system named is Human alphaherpesvirus 1. The experiment in a line: Antiviral activity against HSV1 KOS infected in african green monkey Vero cells after 3 days by plaque reduction assay. The format is functional, organism-based. As to conditions: Human alphaherpesvirus 1, KOS, 72 h. The procedure, abridged: as §2
For data set [8], the system named is Respiratory syncytial virus. The experiment in a line: Antiviral activity against RSV A2 infected in african green monkey Vero cells after 5 days by plaque reduction assay. In kind it is functional, organism-based. As to conditions: human respiratory syncytial virus, A2, Vero, 120 h. The procedure, abridged:
as §2

Another data set concerns Vaccinia virus. Briefly: Antiviral activity against Vaccinia virus Elstree-Lister infected in african green monkey Vero cells after 3 days by plaque reduction assay. In kind it is functional, organism-based. As to conditions: Orthopoxvirus vaccinia, 72 h.

Calls of active or inactive are those of the source. The rule behind the calls is not given here. Some results are limits rather than exact numbers.

The compound `COc1ccc(-c2nc3cc([N+](=O)[O-])ccc3[nH]2)c(OC)c1OC` came in with a CC50 at 96 h in [1] of more than 100 µM. Moreover, the CC50 in [2], in [3] and in data set [4] was more than 100 µM in each case. Also, the outcome in data set [5] and in data set [6] was inactive. The EC50 (in data set [7]; in the data set on Yellow fever virus; with Coxsackievirus B2; in the data set with Poliovirus 1; in the data set with Human alphaherpesvirus 1; in [8]) was more than 100 µM throughout. In the data set with Vaccinia virus, the EC50 was more than 100 µM.
`COc1ccc(-c2nc3cc(C(F)(F)F)ccc3[nH]2)c(OC)c1OC`: the midpoint of cytotoxicity in data set [1], the CC50 at 96 h, lay at 93 µM. Also, the CC50 is more than 100 µM in [2], 32 µM in data set [3] and 70 µM in data set [4]. For the same compound, the outcome in data set [5] and in data set [6] was inactive. Also, the EC50 is more than 100 µM in [7]; more than 32 µM in the data set on Yellow fever virus; 16 µM with Coxsackievirus B2; 42 µM in the data set on Poliovirus 1; more than 70 µM in the data set on Human alphaherpesvirus 1; more than 70 µM in [8]. In the data set with Vaccinia virus, this compound came in with an EC50 of more than 70 µM.
With `Fc1ccc(-c2nc3cc(C(F)(F)F)ccc3[nH]2)cc1`, in data set [1], half-maximal cytotoxicity (CC50 at 96 h) was put at 22 µM. In addition, the figures for the CC50 in data set [2], in [3] and in data set [4] were 19 µM, 25 µM and 60 µM, respectively. Also, the outcome in [5] and in [6] was inactive. The EC50 in data set [7] is more than 19 µM; with Yellow fever virus it was more than 25 µM; with Coxsackievirus B2, 13 µM; in the data set with Poliovirus 1 it was more than 60 µM; in the data set with Human alphaherpesvirus 1, more than 60 µM; in [8], more than 60 µM. In the data set with Vaccinia virus, this compound had an EC50 of 8 µM.
Consider `Cn1c(-c2ccc([N+](=O)[O-])cc2)nc2cc(C(F)(F)F)ccc21`, for which the CC50 at 96 h in data set [1] was not below 100 µM. Moreover, the CC50 in data set [2], in [3] and in [4] was more than 100 µM in each case. The outcome in [5] and in data set [6] was inactive. Also, the EC50 (in data set [7]; in the data set with Yellow fever virus; with Coxsackievirus B2; with Poliovirus 1; in the data set with Human alphaherpesvirus 1; in data set [8]) was more than 100 µM in each case. Also, in the data set on Vaccinia virus, the EC50 is more than 100 µM.
`O=[N+]([O-])c1ccc(-c2nc3cc(C(F)(F)F)ccc3n2C23CC4CC(CC(C4)C2)C3)cc1` registered a CC50 at 96 h in data set [1] not below 100 µM. For the same compound, the CC50 in data set [2], in data set [3] and in data set [4] was more than 100 µM throughout. Further, the outcome in data set [5] and in [6] was inactive. The EC50 (in data set [7]; with Yellow fever virus; with Coxsackievirus B2; in the data set with Poliovirus 1; with Human alphaherpesvirus 1; in [8]) was more than 100 µM throughout. In the data set with Vaccinia virus, this compound gave an EC50 of more than 100 µM.
For the compound `O=[N+]([O-])c1ccc(-c2nc3cc(C(F)(F)F)ccc3[nH]2)c([N+](=O)[O-])c1`, the midpoint of cytotoxicity in data set [1], the CC50 at 96 h, lay at 9 µM. In addition, the results for the CC50 in [2], in data set [3] and in data set [4] were 16 µM, 8 µM and 25 µM, respectively. Besides, the outcome in data set [5] and in data set [6] was inactive. Besides, the EC50 is more than 16 µM in data set [7]; more than 8 µM with Yellow fever virus; 9 µM in the data set with Coxsackievirus B2; more than 25 µM in the data set on Poliovirus 1; more than 25 µM with Human alphaherpesvirus 1; more than 25 µM in [8]. For the same compound, the EC50 in the data set on Vaccinia virus is more than 25 µM.
`COc1ccc(-c2nc3cc(C(F)(F)F)ccc3[nH]2)c(OC)c1` showed a CC50 at 96 h in [1] of more than 100 µM. Moreover, the 50% cytotoxic concentration (CC50) in data set [2], in [3] and in data set [4] was more than 100 µM in each case. Further, the outcome in [5] and in data set [6] was inactive. For the same compound, the EC50 in data set [7] is more than 100 µM; with Yellow fever virus it was more than 100 µM; in the data set on Coxsackievirus B2 it was 32 µM; with Poliovirus 1 it was more than 100 µM; in the data set with Human alphaherpesvirus 1, more than 100 µM; in data set [8] it was more than 100 µM. The EC50 in the data set with Vaccinia virus is more than 100 µM.
Take `O=[N+]([O-])c1ccc(-c2nc3cc(C(F)(F)F)ccc3n2C2CCCCC2)cc1`: the midpoint of cytotoxicity in data set [1], the CC50 at 96 h, lay at 49 µM. The CC50 is 68 µM in data set [2], more than 100 µM in data set [3] and more than 100 µM in data set [4]. Moreover, the result in [5] and in data set [6] was inactive. Also, the EC50 in [7] is 60 µM; in the data set with Yellow fever virus, more than 100 µM; in the data set on Coxsackievirus B2, 45 µM; in the data set with Poliovirus 1, more than 100 µM; in the data set on Human alphaherpesvirus 1, more than 100 µM; in data set [8], more than 100 µM. In the data set on Vaccinia virus, the EC50 was found to be 87 µM.
For `Fc1cccc(F)c1-c1nc2cc(Cl)c(Cl)cc2[nH]1`, the midpoint of cytotoxicity in data set [1], the CC50 at 96 h, lay at 17 µM. Moreover, the CC50 is 43 µM in [2], more than 100 µM in data set [3] and more than 100 µM in data set [4]. Moreover, the result in data set [5] and in data set [6] was inactive. For the same compound, the EC50 is more than 43 µM in data set [7]; more than 100 µM in the data set with Yellow fever virus; 30 µM with Coxsackievirus B2; more than 100 µM in the data set with Poliovirus 1; more than 100 µM in the data set with Human alphaherpesvirus 1; more than 100 µM in data set [8]. The EC50 in the data set on Vaccinia virus was more than 100 µM.
In data set [1], `COc1ccc(-c2nc3cc(C(F)(F)F)ccc3[nH]2)c([N+](=O)[O-])c1` had a CC50 at 96 h of 85 µM. Also, the CC50 in [2] was 55 µM; in data set [3] it was 100 µM; in data set [4], 20 µM. Besides, the outcome in data set [5] and in data set [6] was inactive. Besides, the EC50 is more than 55 µM in data set [7]; more than 100 µM in the data set on Yellow fever virus; more than 20 µM with Coxsackievirus B2; more than 20 µM in the data set on Poliovirus 1; more than 20 µM in the data set on Human alphaherpesvirus 1; more than 20 µM in [8]. The EC50 with Vaccinia virus was more than 20 µM.
Turning to `COc1ccc(-c2nc3cc(Cl)c(Cl)cc3[nH]2)c([N+](=O)[O-])c1`, half-maximal cytotoxicity in data set [1] (CC50 at 96 h) was put at 2 µM. Besides, the CC50 was found to be 28 µM in data set [2], 80 µM in data set [3] and 80 µM in [4]. Besides, the outcome in data set [5] and in data set [6] was inactive. The EC50 in data set [7] was more than 28 µM; in the data set on Yellow fever virus it was more than 80 µM; with Coxsackievirus B2 it was more than 80 µM; with Poliovirus 1, more than 80 µM; in the data set on Human alphaherpesvirus 1, more than 80 µM; in data set [8] it was more than 80 µM. The EC50 in the data set on Vaccinia virus is more than 80 µM.
`COc1ccc(-c2nc3cc(C(F)(F)F)ccc3[nH]2)c(N)c1` gave a CC50 at 96 h in data set [1] of 5 µM. The CC50 in data set [2] is 4 µM; in data set [3], not below 100 µM; in data set [4], 50 µM. In addition, the outcome in data set [5] and in [6] was inactive. Also, the EC50 in data set [7] is more than 4 µM; in the data set on Yellow fever virus, 20 µM; with Coxsackievirus B2, 6 µM; with Poliovirus 1 it was 18 µM; in the data set on Human alphaherpesvirus 1 it was more than 50 µM; in data set [8], more than 50 µM. The EC50 with Vaccinia virus is more than 50 µM.
As for `COc1ccc(-c2nc3cc(C(C)=O)ccc3[nH]2)c(OC)c1OC`, the CC50 at 96 h in data set [1] was more than 100 µM. Further, the CC50 in data set [2], in data set [3] and in [4] was more than 100 µM throughout. Besides, the outcome in data set [5] and in data set [6] was inactive. Moreover, the EC50 is more than 100 µM in data set [7]; more than 100 µM in the data set with Yellow fever virus; more than 100 µM in the data set on Coxsackievirus B2; more than 100 µM in the data set on Poliovirus 1; 40 µM in the data set with Human alphaherpesvirus 1; more than 100 µM in data set [8]. For the same compound, in the data set with Vaccinia virus, the EC50 is more than 100 µM.

The record behind these values is ChEMBL document CHEMBL1156237, “Antiviral activity of benzimidazole derivatives. II. Antiviral activity of 2-phenylbenzimidazole derivatives” (Bioorg Med Chem, 2010).
